# UPR XBP1 act = activators of adaptive XBP1 UPR arm, primary screen, cell-based, CHO-XBP1 luciferase reporter, luminescence, uHTS; IRE1-XBP1 UPR activation; percent of tunicamycin response, DMSO as zero; activation, % at 20 µM; 0.33% of 330,000 active; AID 463104, 2010;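 active = versus positive control, 20 µM dose yields 30% or more activation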;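 note: 100% = tunicamycin at 10 µg/mL and 0% = DMSO only wells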
#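 Assay system: CHO-XBP1 luciferase reporter cells; Schedule: 6 h treatment, 37 °C; Detection: glow luminescence from Steady-Glo reagent; Benchmarks: high control tunicamycin 10 µg/mL final, low control DMSO vehicle only.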
# UPR CHOP act = activators of apoptotic CHOP UPR arm, primary screen, cell-based, CHO-CHOP luciferase reporter, luminescence, uHTS. UPR activation; percent of tunicamycin response over DMSO baseline. AID 449763, 2010. activation, % at 10 µM. 0.34% of 330,000 active;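 active = at 10 µM dose, activation of 40% or more, normalized to positive control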;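 note: 100% = tunicamycin at 10 µg/mL and 0% = DMSO alone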
#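 Test system: CHO CHOP reporter cells. Input: 500 CHO-CHOP cells per well. Medium: F12 with 10% FBS. Technique: luciferase luminescence. Measure: percent activation relative to tunicamycin control. Dosing: 10 µM compound, 0.5% DMSO. Timing: 16-18 h cell attachment, then 6 h compound exposure, 37 °C.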
# Jurkat NFkB inh = inhibitors of induced NF-kB luciferase reporter, primary screen, TCR NF-kB activation inhibitor project, cell-based, luminescence, uHTS; inhibition, % at 4 µM; AID 435003, 2010; 0.53% of 330,000 active; Jurkat, PMA/ionomycin-induced NF-kB luciferase reporter; in the data active = inhibition above about 50%
# 697 NFkB inh = inhibitors of PMA/ionomycin-induced NF-kB reporter, 697 cells, primary screen, B-cell NF-kB inhibitor project, cell-based, luminescence, uHTS; 697 B-cell NF-kB luciferase reporter, 16 h; inhibition, % at 4 µM; 0.33% of 330,000 active; AID 435022, 2010; in the data active = inhibition above about 35%
# CHOP inh = inhibitors of CHOP promoter induction, primary screen, cell-based, unfolded protein response, luciferase reporter; CHO-K1 CHOP-promoter luciferase, tunicamycin-induced, 15-18 h; inhibition, % at 10 µM; 3.8% of 220,000 active; AID 2732, 2010;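 active = compounds that reduced the stress-induced luciferase reporter signal by more than about 70% of percent inhibition, limit read from the data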;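 note: 0% = tunicamycin plus vehicle and 100% = wells without tunicamycin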
# * marks the source's active call; other numbers are inactive results; . = not tested or not shown. The full list was thinned out, with hits kept by preference.
SMILES,UPR XBP1 act,UPR CHOP act,Jurkat NFkB inh,697 NFkB inh,CHOP inh
CCCCN1CN=C(Nc2nc3ccccc3o2)NC1,4,2,-80,-90,-1
Cc1onc(-c2ccccc2Cl)c1C(=O)Nc1nnc(-c2ccc(Cl)cc2Cl)s1,-4,1,6,9,78*
COC(=O)c1ccc2c(=O)n(Cc3ccco3)c(SCC(=O)Nc3ccc(C)c(Cl)c3)nc2c1,38*,40,0,11,30
O=C(Nc1ccccc1N1CCCCC1)c1cnccn1,4,-3,-3,8,80*
CSCC(=O)N1CCc2ccc(NC(=O)c3ccccc3Cl)cc2C1,3,9,-14,-52,.
Cc1ccccc1OCCCCn1cnc2ccccc21,10,6,22,-49,72*
Cc1ccc(C(=O)Nc2nc(-c3cccnc3)cs2)o1,-3,1,-16,18,36
N#C/C(=C\c1cn(Cc2ccc(F)cc2)c2ccccc12)C(=O)NCc1ccco1,0,-1,3,-4,77*
CCOc1cccc2cc(-c3cn4cc(C)ccc4n3)c(=O)oc12,1,-1,-93,-122,83*
CCOc1ccc(CC(=O)Nc2cccc(-c3ccc4nnc(C)n4n3)c2)cc1,2,13,5,9,1
CCc1c(C#N)c(SCCC(=O)Nc2ccc(F)cc2)nc2c1C(=O)CC(C)(C)C2,-3,0,0,-3,88*
CC[C@]12c3[nH]c4cc(CCC(=O)N(C)C)ccc4c3CCN1C(=O)[C@@H](CC(=O)NCc1cccc(C(F)(F)F)c1)C[C@@H]2C(=O)N1CCN(C(=O)C2CC2)CC1,3,1,.,3,.
Cc1cc(=O)oc2c(C)c(OCC(=O)N3CCN(c4cccc(Cl)c4)CC3)ccc12,-5,2,3,-37,.
O=C1c2cccc3cccc(c23)C(=O)N1c1nccs1,2,0,9,11,24
C#CCOCCOCCOCCNc1nc(N2CCN(C(=O)CCCCCCCCCCNC(=O)[C@H]([C@@H](C)CC)n3cc(CCCCCN)nn3)CC2)nc(N2CCN(C(=O)CCCCCCCCCCNC(=O)[C@@H]([C@H](C)CC)n3cc(CCCCCN)nn3)CC2)n1,32*,9,47,-35,.
Cc1cc(C)cc(-n2c3nc4ccccc4nc3c3c(=O)n(Cc4ccco4)cnc32)c1,0,-2,-1,-3,103*
COC(=O)c1[nH]c(C)c(/C(O)=C2\C(=O)C(=O)N(CCN3CCOCC3)C2c2cccs2)c1C (stereo not given),3,0,-6,22,2
CC1Cc2nc(SCC(=O)Nc3nc4ccccc4s3)n(C)c(=O)c2S1 (stereo not given),0,1,6,-16,75*
CC(C)(C)C1(O)CC(C(F)(F)F)=NN1C(=O)CCCc1ccccc1 (stereo not given),-1,0,-2,-3,88*
FC(F)(F)c1nc(N2CCCC2)ncc1-c1nnnn1-c1ccccc1,0,2,19,-43,72*
CCOC(=O)C1=C(N)c2ccccc2CC1C1CCCC1 (stereo not given),2,-2,2,-2,91*
Clc1ccc(-c2nc(Cc3ccccc3Cl)no2)cc1,-3,4,-14,-11,57
O=[N+]([O-])c1ccccc1/C=C/C=N/n1c(-c2ccc(Cl)cc2)n[nH]c1=S,0,-2,-10,-20,82*
O=C(COc1cccc(Cl)c1)N/N=C\c1cc2ccccc2nc1Cl,4,1,18,-4,78*
Oc1ccc(C[C@@H]2CNCCN2CCc2cc(C(F)(F)F)cc(C(F)(F)F)c2)cc1,5,2,16,-8,.
SMILES,UPR XBP1 act,UPR CHOP act,Jurkat NFkB inh,697 NFkB inh,CHOP inh
O=C(CCS(=O)(=O)c1ccccc1)NC12CC3CC(CC(C3)C1)C2,-1,3,-88,-121,74*
CCCC(C)C(=O)Nc1nc(C)c(-c2csc(Nc3ccc(Cl)cc3)n2)s1 (stereo not given),-2,8,-7,-43,73*
CCc1ccc(Nc2nc(N)nc(CSc3nnnn3-c3ccccc3)n2)cc1,-1,1,-4,-17,88*
Cc1cc(C(=O)O/N=C(\N)c2ccc(C(C)(C)C)cc2)no1,2,6,-105,-200,-19
Cc1cc(C)n(C(=O)CCCCCCCCC(=O)n2nc(C)cc2C)n1,3,1,-5,0,11
Cc1oc2nc(SCC(=O)NC3CCCCC3)nc(N)c2c1C,5,-1,12,0,.
CON/C=C(\C=Nc1ccccc1)c1ncc(C(F)(F)F)cc1Cl,-1,-2,-2,4,89*
O=C(NC(c1ccc(Cl)cc1)c1c(O)ccc2ccccc12)c1ccccc1 (stereo not given),.,.,.,.,85*
CC(C)(C)NC(=O)NC(=O)COC(=O)CCC1CCCC1,-1,1,3,5,77*
CC(C)(C)c1ccc(C(=O)NCC(=O)N2CCC3(CC2)NCCc2[nH]cnc23)cc1,-5,0,1,2,.
COc1ccccc1-c1nnc(NC(=O)c2ccc(S(=O)(=O)N(C)C)cc2)o1,-1,3,-5,-13,85*
CCOc1ccc(/C=N/NC(=O)c2c(-c3ccccc3)noc2C)cc1,-3,1,-1,-14,26
CC(=O)N1c2ccc(Cl)cc2C2C=CCC2C1c1cccc2ccccc12 (stereo not given),.,.,.,.,85*
COc1cccc(NC(=O)c2nnn(Cc3ccc(Br)cc3F)c2N)c1,-1,3,-11,-4,73*
Cc1ccc(CN(C)C(=O)CN2C(=O)NC(c3ccccc3)(c3ccccc3)C2=O)c(C)c1,-3,1,-7,9,.
CC(C)CN(CCNC(=O)CC1Oc2ccccc2NC1=O)CC(C)C (stereo not given),-1,0,7,2,72*
COc1ccc(NC(=O)C2CCCN(C(=O)c3ccc(Cl)cc3)C2)cc1S(=O)(=O)N(C)C (stereo not given),0,0,14,22,.
COc1ccc(Cc2nnc(NC(=O)c3cc(OC)c(OC)c(OC)c3)s2)cc1,0,-2,-10,-20,.
CC1Cc2ccccc2N1C(=O)CSc1nnc(Cn2nnc3ccccc32)n1C (stereo not given),-2,1,1,17,72*
COc1ccc(COc2ccc3c(C)cc(=O)oc3c2)cc1,-2,8,-134,-146,.
COc1cc(C2CC(=O)c3c(ccc4ccccc34)N2)ccc1O (stereo not given),0,-2,-3,-6,21
Cc1noc(NS(=O)(=O)c2ccc(NS(=O)(=O)c3ccc(Cl)cc3)cc2)c1C,1,-1,-1,1,.
CC(CNC(=O)CN1C(=O)NC2(CCOc3ccccc32)C1=O)c1ccccc1 (stereo not given),-2,-2,-8,14,.
COc1ccc(/C=C(/C(=O)Nc2ccccc2C(=O)NC(C)C)c2ccccc2)cc1,1,0,9,1,74*
Cc1cc(NC(=O)CSc2nc3cc(C)c(C)cc3cc2C)no1,-7,2,13,2,.

# Screening data from PubChem.
